Residues, ends and D or L forms follow the SMILES beside them. *: point of attachment. X1 = N[C@@H](CCCCNC(=O)c1cnccn1)C(=O)N[C@@H](CCCCNC(=O)c1cnccn1)C(=O)N[C@@H](CCCCNC(=O)c1cnccn1)C(=O)*; Pyrazinecarbonyl = O=C(c1cnccn1)*
What was measured:
[1] = Binding affinity to HIV1 rev response element 2B RNA by 2-AP based displacement assay; set-up: species or system Human immunodeficiency virus 1
Method in brief: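 2-AP-labeled RRE IIB (0.1 μM) refolded at 95 °C 3 min, snap-cooled; titrated with peptide 0–20 μM in 10 mM potassium phosphate, 100 mM KCl, 1 mM MgCl2, 20 mM NaCl, pH 7.0; excitation 310 nm, emission decrease at 372 nm; Kd from Hill fit; at least duplicate, SD. Competition lines include 10-fold excess unlabeled RNA/DNA competitor.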

[2] = tested on: Human immunodeficiency virus 1; assay: Binding affinity to HIV1 RRE RNA in HEK293T cells transfected with HIV1 CMV driven GagPol-RRE plasmid assessed as reduction in Rev-RRE dependent nuclear export by measuring intracellular p24 levels at 70 uM after 48 hrs by ELISA relative to control; assay type: cell-based
Method in brief: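 HEK 293T cells transfected with Rev and CMV-driven GagPol-RRE plasmids plus luciferase control; peptides added 5 h after transfection at 70 μM; cells lysed ~48 h post-transfection and intracellular p24 quantified by ELISA as percent inhibition.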

Compound | Kd [1] [µM] | inhibition [2] [%]
N=C(N)N[C@@H]1C[C@H](C(=O)N2C[C@H](NC(=N)N)C[C@@H]2C(=O)N[C@@H](CCCCNC(=O)c2cnccn2)C(=O)N[C@@H](Cc2ccc(O)cc2)C(N)=O)N(C(=O)[C@H](CCCCNC(=O)[C@H](CCCCNC(=O)c2cnccn2)NC(=O)[C@H]2C[C@@H](N)CN2C(=O)CN(CCN)C(=O)Cn2cnc3c(=O)[nH]c(N)nc32)NC(=O)[C@H](CCCCNC(=O)c2cnccn2)NC(=O)[C@H]2C[C@@H](N)CN2C(=O)CN(CCN)C(=O)Cn2cnc3c(=O)[nH]c(N)nc32)C1 | 1.64 | > 50
N=C(N)N[C@H]1CN[C@@H](C(=O)N2C[C@H](N)C[C@@H]2C(=O)N2C[C@H](N)C[C@@H]2C(=O)NCCCC[C@H](NC(=O)[C@H]2C[C@@H](N)CN2C(=O)[C@H]2C[C@@H](N)CN2C(=O)[C@H]2C[C@@H](NC(=N)N)CN2)C(=O)NCCN(CC(=O)NCCN(CC(=O)N2C[C@H](N)C[C@@H]2C(=O)N[C@@H](Cc2ccc(O)cc2)C(N)=O)C(=O)Cn2cnc3c(=O)[nH]c(N)nc32)C(=O)Cn2cnc3c(=O)[nH]c(N)nc32)C1 | 1.76 | 
N=C(N)N[C@@H]1C[C@H](C(=O)NCCCC[C@H](NC(=O)[C@H]2C[C@@H](NC(=N)N)CN2C(=O)[C@H]2C[C@@H](N)CN2C(=O)[C@H]2C[C@@H](NC(=N)N)CN2)C(=O)N2C[C@H](N)C[C@@H]2C(=O)N2C[C@H](N)C[C@@H]2C(=O)N[C@@H](CCCCNC(=O)c2ccc(B3OC(=O)c4cc(O)ccc4O3)cc2)C(=O)N[C@@H](Cc2ccc(O)cc2)C(N)=O)N(C(=O)[C@H]2C[C@@H](N)CN2C(=O)[C@H]2C[C@@H](NC(=N)N)CN2)C1 | 2.57 | > 50
NC(=O)[C@H](Cc1ccc(O)cc1)NC(=O)[C@H]1C[C@@H](N)CN1C(=O)CN(CCNC(=O)[C@H](CCCCNC(=O)c1cnccn1)NC(=O)[C@H](CCCCNC(=O)[C@H](Cc1cccc2ccccc12)NC(=O)[C@H](CCCCNC(=O)c1ccc(B(O)O)cc1)NC(=O)[C@H]1C[C@@H](N)CN1)NC(=O)[C@H](Cc1cccc2ccccc12)NC(=O)[C@H](CCCCNC(=O)c1ccc(B(O)O)cc1)NC(=O)[C@H]1C[C@@H](N)CN1)C(=O)Cn1cnc2c(=O)[nH]c(N)nc21 | 3.18 | 
N=C(N)N[C@H]1CN[C@@H](C(=O)N[C@@H](CCCCNC(=O)c2ccc(B3OC(=O)c4cc(O)ccc4O3)cc2)C(=O)N[C@@H](CCCCNC(=O)c2ccc(B3OC(=O)c4cc(O)ccc4O3)cc2)C(=O)NCCCC[C@H](NC(=O)[C@H](CCCCNC(=O)c2ccc(B3OC(=O)c4cc(O)ccc4O3)cc2)NC(=O)[C@H](CCCCNC(=O)c2ccc(B3OC(=O)c4cc(O)ccc4O3)cc2)NC(=O)[C@H]2C[C@@H](NC(=N)N)CN2)C(=O)N[C@@H](CCCCNC(=O)c2ccc(B3OC(=O)c4cc(O)ccc4O3)cc2)C(=O)N[C@@H](CCCCNC(=O)c2cnccn2)C(=O)N[C@@H](Cc2cccc3ccccc23)C(=O)N[C@@H](Cc2ccc(O)cc2)C(N)=O)C1 | > 10 | 
NC(=O)[C@H](Cc1ccc(O)cc1)NC(=O)[C@H](CCCCNC(=O)c1cnccn1)NC(=O)[C@H](CCCCNC(=O)c1cnccn1)NC(=O)[C@H](CCCCNC(=O)c1cnccn1)NC(=O)[C@H](CCCCNC(=O)[C@H](CCCCNC(=O)c1cnccn1)NC(=O)[C@H](CCCCNC(=O)c1cnccn1)NC(=O)[C@@H](N)CCCCNC(=O)c1cnccn1)NC(=O)[C@H](CCCCNC(=O)c1cnccn1)NC(=O)[C@H](CCCCNC(=O)c1cnccn1)NC(=O)[C@@H](N)CCCCNC(=O)c1cnccn1 (H-K(Pyrazinecarbonyl)K(Pyrazinecarbonyl)K(Pyrazinecarbonyl)K(X1)K(Pyrazinecarbonyl)K(Pyrazinecarbonyl)K(Pyrazinecarbonyl)Y-NH2) | > 10 | 
N=C(N)N[C@@H]1C[C@H](C(=O)N[C@@H](Cc2ccc(O)cc2)C(N)=O)N(C(=O)[C@H](CCCCNC(=O)c2ccc(B(O)O)cc2)NC(=O)[C@H](CCCCNC(=O)c2ccc(B(O)O)cc2)NC(=O)[C@H](CCCCNC(=O)[C@H]2C[C@@H](N)CN2C(=O)[C@H]2C[C@@H](N)CN2C(=O)[C@H]2C[C@@H](NC(=N)N)CN2)NC(=O)[C@H]2C[C@@H](N)CN2C(=O)[C@H]2C[C@@H](N)CN2C(=O)[C@H]2C[C@@H](NC(=N)N)CN2)C1 | 4.46 | 
N=C(N)N[C@H]1CN[C@@H](C(=O)N2C[C@H](N)C[C@@H]2C(=O)N2C[C@H](N)C[C@@H]2C(=O)NCCCC[C@H](NC(=O)[C@H]2C[C@@H](N)CN2C(=O)[C@H]2C[C@@H](N)CN2C(=O)[C@H]2C[C@@H](NC(=N)N)CN2)C(=O)N[C@@H](CCCCNC(=O)c2cnccn2)C(=O)N[C@@H](Cc2cccc3ccccc23)C(=O)N2C[C@H](N)C[C@@H]2C(=O)N[C@@H](Cc2ccc(O)cc2)C(N)=O)C1 | 2.98 | 
N=C(N)N[C@@H]1C[C@H](C(=O)N[C@@H](Cc2ccc(O)cc2)C(N)=O)N(C(=O)[C@H](Cc2cccc3ccccc23)NC(=O)[C@H](CCCCNC(=O)c2cnccn2)NC(=O)[C@H](CCCCNC(=O)[C@H](Cc2cccc3ccccc23)NC(=O)[C@H](CCCCNC(=O)c2ccc(B3OC(=O)c4cc(O)ccc4O3)cc2)NC(=O)[C@H]2C[C@@H](NC(=N)N)CN2)NC(=O)[C@H](Cc2cccc3ccccc23)NC(=O)[C@H](CCCCNC(=O)c2ccc(B3OC(=O)c4cc(O)ccc4O3)cc2)NC(=O)[C@H]2C[C@@H](NC(=N)N)CN2)C1 | 4.96 | 

Stronger by Kd [1], values ahead:

Kd [1] [µM] | Compound | inhibition [2] [%]
1.32 | N=C(N)N[C@@H]1C[C@H](C(=O)N[C@@H](CCCCNC(=O)c2cnccn2)C(=O)N2C[C@H](N)C[C@@H]2C(=O)N[C@@H](Cc2ccc(O)cc2)C(N)=O)N(C(=O)[C@H](CCCCNC(=O)[C@H]2C[C@@H](N)CN2C(=O)[C@H]2C[C@@H](N)CN2C(=O)[C@H]2C[C@@H](NC(=N)N)CN2)NC(=O)[C@H]2C[C@@H](N)CN2C(=O)[C@H]2C[C@@H](N)CN2C(=O)[C@H]2C[C@@H](NC(=N)N)CN2)C1 | 
1.3 | N=C(N)N[C@@H]1C[C@H](C(=O)N2C[C@H](NC(=N)N)C[C@@H]2C(=O)N[C@@H](CCCCNC(=O)c2cnccn2)C(=O)N[C@@H](Cc2ccc(O)cc2)C(N)=O)N(C(=O)[C@H](CCCCNC(=O)[C@H](CCCCNC(=O)c2cnccn2)NC(=O)[C@H]2C[C@@H](N)CN2C(=O)[C@H]2C[C@@H](NC(=N)N)CN2)NC(=O)[C@H](CCCCNC(=O)c2cnccn2)NC(=O)[C@H]2C[C@@H](N)CN2C(=O)[C@H]2C[C@@H](NC(=N)N)CN2)C1 | 
1.18 | N=C(N)N[C@H]1CN[C@@H](C(=O)N2C[C@H](N)C[C@@H]2C(=O)NCCN(CC(=O)NCCCC[C@H](NC(=O)CN(CCNC(=O)[C@H]2C[C@@H](N)CN2C(=O)[C@H]2C[C@@H](NC(=N)N)CN2)C(=O)Cn2cnc3c(=O)[nH]c(N)nc32)C(=O)NCCN(CC(=O)N[C@@H](CCCCNC(=O)c2ccc(B3OC(=O)c4cc(O)ccc4O3)cc2)C(=O)N[C@@H](CCCCNC(=O)c2cnccn2)C(=O)N[C@@H](Cc2ccc(O)cc2)C(N)=O)C(=O)Cn2cnc3c(=O)[nH]c(N)nc32)C(=O)Cn2cnc3c(=O)[nH]c(N)nc32)C1 | 
1.12 | N=C(N)N[C@@H]1C[C@H](C(=O)NCCCC[C@H](NC(=O)[C@H]2C[C@@H](NC(=N)N)CN2C(=O)[C@H]2C[C@@H](N)CN2C(=O)[C@H]2C[C@@H](NC(=N)N)CN2)C(=O)N[C@@H](CCCCNC(=O)c2cnccn2)C(=O)N[C@@H](CCCCNC(=O)c2cnccn2)C(=O)NCCN(CC(=O)N[C@@H](Cc2ccc(O)cc2)C(N)=O)C(=O)Cn2cnc3c(=O)[nH]c(N)nc32)N(C(=O)[C@H]2C[C@@H](N)CN2C(=O)[C@H]2C[C@@H](NC(=N)N)CN2)C1 | > 50
1.11 | N=C(N)N[C@@H]1C[C@H](C(=O)N2C[C@H](N)C[C@@H]2C(=O)N[C@@H](Cc2ccc(O)cc2)C(N)=O)N(C(=O)CN(CCNC(=O)[C@H](CCCCNC(=O)[C@H]2C[C@@H](NC(=N)N)CN2C(=O)[C@H]2C[C@@H](N)CN2C(=O)[C@@H](N)CCCCNC(=O)c2cnccn2)NC(=O)[C@H]2C[C@@H](NC(=N)N)CN2C(=O)[C@H]2C[C@@H](N)CN2C(=O)[C@@H](N)CCCCNC(=O)c2cnccn2)C(=O)Cn2cnc3c(=O)[nH]c(N)nc32)C1 | 
1.02 | N=C(N)N[C@H]1CN[C@@H](C(=O)N2C[C@H](N)C[C@@H]2C(=O)N2C[C@H](N)C[C@@H]2C(=O)NCCCC[C@H](NC(=O)[C@H]2C[C@@H](N)CN2C(=O)[C@H]2C[C@@H](N)CN2C(=O)[C@H]2C[C@@H](NC(=N)N)CN2)C(=O)N[C@@H](CCCCNC(=O)c2cnccn2)C(=O)NCCN(CC(=O)N2C[C@H](N)C[C@@H]2C(=O)N[C@@H](Cc2ccc(O)cc2)C(N)=O)C(=O)Cn2cnc3c(=O)[nH]c(N)nc32)C1 | 
0.72 | N=C(N)N[C@@H]1C[C@H](C(=O)N2C[C@H](N)C[C@@H]2C(=O)N[C@@H](Cc2ccc(O)cc2)C(N)=O)N(C(=O)[C@H]2C[C@@H](N)CN2C(=O)[C@H](CCCCNC(=O)[C@H]2C[C@@H](N)CN2C(=O)[C@H]2C[C@@H](NC(=N)N)CN2C(=O)[C@H]2C[C@@H](N)CN2)NC(=O)[C@H]2C[C@@H](N)CN2C(=O)[C@H]2C[C@@H](NC(=N)N)CN2C(=O)[C@H]2C[C@@H](N)CN2)C1 | 
0.66 | N=C(N)N[C@H]1CN[C@@H](C(=O)N2C[C@H](N)C[C@@H]2C(=O)N[C@@H](Cc2cccc3ccccc23)C(=O)NCCCC[C@H](NC(=O)[C@H](Cc2cccc3ccccc23)NC(=O)[C@H]2C[C@@H](N)CN2C(=O)[C@H]2C[C@@H](NC(=N)N)CN2)C(=O)NCCN(CC(=O)NCCN(CC(=O)N[C@@H](Cc2cccc3ccccc23)C(=O)N[C@@H](Cc2ccc(O)cc2)C(N)=O)C(=O)Cn2cnc3c(=O)[nH]c(N)nc32)C(=O)Cn2cnc3c(=O)[nH]c(N)nc32)C1 | 
0.41 | N=C(N)N[C@@H]1C[C@H](C(=O)NCCN(CC(=O)N[C@@H](CCCCNC(=O)c2ccc(B(O)O)cc2)C(=O)N[C@@H](Cc2ccc(O)cc2)C(N)=O)C(=O)Cn2cnc3c(=O)[nH]c(N)nc32)N(C(=O)[C@H](CCCCNC(=O)[C@H]2C[C@@H](NC(=N)N)CN2C(=O)[C@H]2C[C@@H](NC(=N)N)CN2C(=O)[C@H]2C[C@@H](N)CN2)NC(=O)[C@H]2C[C@@H](NC(=N)N)CN2C(=O)[C@H]2C[C@@H](NC(=N)N)CN2C(=O)[C@H]2C[C@@H](N)CN2)C1 | > 50
